# Activity calls are given as the source filed them. The calls are words filed in the database; no cut-off is given here.
# Assays:
# [1] = target: Toll-like receptor 3 (Homo sapiens) (UniProt O15455); assay: Agonist activity at human TLR3 HEK-Blue cells assessed as increase in NFkappaB activation by sAP reporter gene assay; type: functional, cell-based
# Procedure, shortened: (§1)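 HEK293 cells stably transfected with human TLR3, TLR7 or TLR8 plus MD2 and an NF-κB/AP-1-driven secreted alkaline phosphatase reporter (HEK-Blue), kept in selection medium with zeocin and normocin. Cells at ~10^5 cells/ml were grown to confluency and then given graded concentrations of stimuli. Supernatant sAP was read spectrophotometrically at 620 nm with a chromogen in HEK-detection medium.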
# Toll-like receptor 7 [2] = target: T1, Toll-like receptor 7 (Homo sapiens, UniProt Q9NYK1); assay: Agonist activity at human TLR7 expressed in HEK-Blue cells assessed as increase in NFkappaB activation by sAP reporter gene assay; type: functional, cell-based; procedure, shortened: as §1
# T1 sequence (Q9NYK1 whole entry): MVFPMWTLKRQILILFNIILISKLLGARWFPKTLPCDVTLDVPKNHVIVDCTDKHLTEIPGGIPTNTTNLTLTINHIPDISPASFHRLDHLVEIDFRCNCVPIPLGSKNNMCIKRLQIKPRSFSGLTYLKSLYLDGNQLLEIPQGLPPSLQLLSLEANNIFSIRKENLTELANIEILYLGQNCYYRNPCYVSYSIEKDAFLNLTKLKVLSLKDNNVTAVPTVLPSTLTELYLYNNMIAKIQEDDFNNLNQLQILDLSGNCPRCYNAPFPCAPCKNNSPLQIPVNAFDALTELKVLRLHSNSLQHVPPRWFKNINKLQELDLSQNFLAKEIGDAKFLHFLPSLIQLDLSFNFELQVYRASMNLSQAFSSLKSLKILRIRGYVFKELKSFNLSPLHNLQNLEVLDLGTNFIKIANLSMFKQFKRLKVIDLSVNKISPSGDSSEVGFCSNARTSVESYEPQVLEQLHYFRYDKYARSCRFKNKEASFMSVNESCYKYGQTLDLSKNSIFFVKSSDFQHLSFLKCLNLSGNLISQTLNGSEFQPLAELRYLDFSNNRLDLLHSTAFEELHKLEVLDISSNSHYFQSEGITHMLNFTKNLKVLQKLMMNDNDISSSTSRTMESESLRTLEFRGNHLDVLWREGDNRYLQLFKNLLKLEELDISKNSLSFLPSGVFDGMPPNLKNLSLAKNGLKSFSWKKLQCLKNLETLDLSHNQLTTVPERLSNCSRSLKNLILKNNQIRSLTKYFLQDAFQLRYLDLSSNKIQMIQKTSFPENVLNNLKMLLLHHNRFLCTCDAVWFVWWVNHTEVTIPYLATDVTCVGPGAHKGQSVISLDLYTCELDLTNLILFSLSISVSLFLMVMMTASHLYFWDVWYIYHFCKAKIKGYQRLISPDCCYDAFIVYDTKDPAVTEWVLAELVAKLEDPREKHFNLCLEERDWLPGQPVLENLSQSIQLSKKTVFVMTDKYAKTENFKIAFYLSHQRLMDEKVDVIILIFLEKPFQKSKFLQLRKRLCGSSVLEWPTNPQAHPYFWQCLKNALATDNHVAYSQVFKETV
# Toll-like receptor 8 [3] = target: T2, Toll-like receptor 8 (Homo sapiens, UniProt Q9NR97); assay: Agonist activity at human TLR8 expressed in HEK-Blue cells assessed as increase in NFkappaB activation by sAP reporter gene assay; type: functional, cell-based; procedure, shortened: as §1
# T2 sequence (Q9NR97 whole entry): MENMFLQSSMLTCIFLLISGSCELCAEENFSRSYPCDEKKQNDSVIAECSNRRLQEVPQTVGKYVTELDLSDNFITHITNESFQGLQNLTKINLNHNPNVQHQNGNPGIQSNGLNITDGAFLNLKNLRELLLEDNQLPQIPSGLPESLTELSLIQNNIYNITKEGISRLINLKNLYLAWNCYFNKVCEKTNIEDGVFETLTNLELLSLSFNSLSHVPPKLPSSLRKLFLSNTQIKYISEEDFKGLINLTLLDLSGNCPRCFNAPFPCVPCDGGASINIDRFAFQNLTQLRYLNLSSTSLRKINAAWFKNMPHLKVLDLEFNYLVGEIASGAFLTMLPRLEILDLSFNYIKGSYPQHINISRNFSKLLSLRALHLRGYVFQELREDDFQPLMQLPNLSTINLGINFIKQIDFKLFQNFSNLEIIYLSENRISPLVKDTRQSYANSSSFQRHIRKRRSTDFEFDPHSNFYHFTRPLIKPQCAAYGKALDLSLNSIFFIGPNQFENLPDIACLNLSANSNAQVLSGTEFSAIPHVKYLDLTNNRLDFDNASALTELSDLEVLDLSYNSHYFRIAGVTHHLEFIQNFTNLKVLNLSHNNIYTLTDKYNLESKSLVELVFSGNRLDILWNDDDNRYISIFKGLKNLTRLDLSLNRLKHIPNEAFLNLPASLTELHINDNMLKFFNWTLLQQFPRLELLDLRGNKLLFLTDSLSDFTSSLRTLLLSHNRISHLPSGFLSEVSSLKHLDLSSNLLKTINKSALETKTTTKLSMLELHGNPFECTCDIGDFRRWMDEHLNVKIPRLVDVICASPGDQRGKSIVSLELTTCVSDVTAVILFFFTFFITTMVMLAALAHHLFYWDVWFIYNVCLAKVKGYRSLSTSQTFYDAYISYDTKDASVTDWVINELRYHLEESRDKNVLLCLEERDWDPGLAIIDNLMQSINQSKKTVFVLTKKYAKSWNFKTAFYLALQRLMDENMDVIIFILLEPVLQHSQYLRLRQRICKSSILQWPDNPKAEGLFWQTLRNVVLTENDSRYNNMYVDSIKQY
# PBMC = assay: Immunostimulatory activity in human PBMC assessed as induction IFN-alpha production after 12 hrs by ELISA; type: functional, cell-based
# Procedure, shortened: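 Healthy-donor PBMCs were prepared by Ficoll-Hypaque gradient and aliquoted at 10⁶ cells. Cells were stimulated 12 h with graded test concentrations. Supernatant was diluted 1:20 and IFN-α measured in triplicate by high-sensitivity human IFN-α ELISA.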
# [4] = target: T3, Toll-like receptor 7 (Homo sapiens) (UniProt Q9NYK1); assay: (§2) Antagonist activity at TLR7 in human PBMC assessed as inhibition of gardiquimod-induced TNF-alpha release after 12 hrs by bead array assay; type: functional
# T3 sequence (whole entry): T1 sequence (Q9NYK1 whole entry)
# Procedure, shortened: (§3)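 Human PBMCs from healthy donors, isolated by Ficoll-Hypaque, 10⁶ cells per aliquot. Cells were incubated 12 h with graded test concentrations plus 10 μg/ml gardiquimod. Supernatants were diluted 1:20 and analytes measured in triplicate by cytokine/chemokine bead array. Three independent experiments.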
# [5] = target: T3, Toll-like receptor 7 (Homo sapiens); assay: (§4) Antagonist activity at TLR7 in human PBMC assessed as inhibition of gardiquimod-induced IL-1beta release after 12 hrs by bead array assay; type: functional; procedure, shortened: as §3
# Toll-like receptor 7 [6] = target: T1, Toll-like receptor 7; assay: Antagonist activity at TLR7 in human PBMC assessed as inhibition of gardiquimod-induced IL-8 release after 12 hrs by bead array assay; type: functional; procedure, shortened: as §3
# Toll-like receptor 8 [7] = target: T2, Toll-like receptor 8; assay: Antagonist activity at TLR8 in human PBMC assessed as inhibition of CL075-TNF-alpha release after 12 hrs by bead array assay; type: functional
# Procedure, shortened: (§5)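 Ficoll-Hypaque-isolated healthy-donor PBMCs (10⁶ cells) were exposed 12 h to graded test concentrations together with 10 μg/ml CL075. Supernatants were diluted 1:20 and each cytokine or chemokine assayed in triplicate by bead array. Three independent experiments.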
# Toll-like receptor 8 [8] = target: T2, Toll-like receptor 8; assay: Antagonist activity at TLR8 in human PBMC assessed as inhibition of CL075-induced IL-6 release after 12 hrs by bead array assay; type: functional; procedure, shortened: as §5
# Toll-like receptor 8 [9] = target: T2, Toll-like receptor 8; assay: Antagonist activity at TLR8 in human PBMC assessed as inhibition of CL075-induced IL-8 release after 12 hrs by bead array assay; type: functional; procedure, shortened: as §5
# Toll-like receptor 7 [10] = target: T1, Toll-like receptor 7; assay: Antagonist activity at TLR7 in human PBMC assessed as inhibition of gardiquimod-induced IL-6 release after 12 hrs by bead array assay; type: functional; procedure, shortened: as §3
# Toll-like receptor 7 [11] = target: T1, Toll-like receptor 7; assay: as §2; type: functional; procedure, shortened: as §3
# Toll-like receptor 7 [12] = target: T1, Toll-like receptor 7; assay: as §4; type: functional; procedure, shortened: as §3
# Toll-like receptor 7 [13] = target: T1, Toll-like receptor 7; assay: Antagonist activity at TLR7 in human PBMC assessed as inhibition of gardiquimod-induced CXCL10 release after 12 hrs by bead array assay; type: functional; procedure, shortened: as §3
# Toll-like receptor 7 [14] = target: T1, Toll-like receptor 7; assay: Antagonist activity at TLR7 in human PBMC assessed as inhibition of gardiquimod-induced CCL2 release after 12 hrs by bead array assay; type: functional; procedure, shortened: as §3
# Toll-like receptor 8 [15] = target: T2, Toll-like receptor 8; assay: Antagonist activity at TLR8 in human PBMC assessed as inhibition of CL075-induced IL-1beta release after 12 hrs by bead array assay; type: functional; procedure, shortened: as §5
# Toll-like receptor 8 [16] = target: T2, Toll-like receptor 8; assay: Antagonist activity at TLR8 in human PBMC assessed as inhibition of CL075-induced CXCL10 release after 12 hrs by bead array assay; type: functional; procedure, shortened: as §5
# Toll-like receptor 8 [17] = target: T2, Toll-like receptor 8; assay: Antagonist activity at TLR8 in human PBMC assessed as inhibition of CL075-induced CCL2 release after 12 hrs by bead array assay; type: functional; procedure, shortened: as §5
# [18] = target: T4, Toll-like receptor 8 (Homo sapiens) (UniProt Q9NR97); assay: Inhibition of human TLR8 expressed in HEK-Blue cells by schild plot analysis
# T4 sequence (whole entry): T2 sequence (Q9NR97 whole entry)
# Sequence of Toll-like receptor 3 (Homo sapiens) (O15455 whole entry): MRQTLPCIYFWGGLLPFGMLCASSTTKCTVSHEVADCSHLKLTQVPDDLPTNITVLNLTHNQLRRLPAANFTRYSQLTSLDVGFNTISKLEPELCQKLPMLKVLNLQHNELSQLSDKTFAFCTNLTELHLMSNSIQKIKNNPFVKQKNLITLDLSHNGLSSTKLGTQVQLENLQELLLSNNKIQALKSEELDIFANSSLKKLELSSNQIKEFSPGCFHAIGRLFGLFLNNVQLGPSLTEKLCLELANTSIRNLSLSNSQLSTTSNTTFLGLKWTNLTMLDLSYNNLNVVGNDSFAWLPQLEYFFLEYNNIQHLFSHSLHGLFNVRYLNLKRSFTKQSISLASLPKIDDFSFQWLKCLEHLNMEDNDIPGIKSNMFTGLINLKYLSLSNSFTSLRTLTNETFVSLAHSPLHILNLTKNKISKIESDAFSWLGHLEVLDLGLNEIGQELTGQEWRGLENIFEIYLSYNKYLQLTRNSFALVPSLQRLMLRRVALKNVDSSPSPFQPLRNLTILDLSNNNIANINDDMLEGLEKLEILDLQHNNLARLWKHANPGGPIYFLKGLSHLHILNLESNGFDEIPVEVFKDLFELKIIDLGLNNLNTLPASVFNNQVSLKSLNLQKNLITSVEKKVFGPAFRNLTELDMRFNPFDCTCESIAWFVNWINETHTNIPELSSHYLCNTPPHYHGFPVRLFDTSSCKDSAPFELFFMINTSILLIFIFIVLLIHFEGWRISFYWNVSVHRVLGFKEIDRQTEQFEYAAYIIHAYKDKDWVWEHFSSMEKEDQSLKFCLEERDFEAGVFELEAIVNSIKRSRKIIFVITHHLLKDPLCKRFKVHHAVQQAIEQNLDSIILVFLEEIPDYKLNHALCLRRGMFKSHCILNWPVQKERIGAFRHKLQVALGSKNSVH
SMILES,Activity [1],EC50 (Toll-like receptor 7 [2]),further results
CCCCc1nc2c(N)nc3ccccc3c2n1Cc1ccc(CNC(=O)CCCCCCCCCCC(=O)NCc2ccc(Cn3c(CCCC)nc4c(N)nc5ccccc5c43)cc2)cc1,inactive,170 nM,EC50 (Toll-like receptor 8 [3]): 4780 nM; Activity (PBMC): Dose-dependent effect
CCCCc1nc2c(N)nc3ccc(NC(=O)CCCCCCC(=O)Nc4ccc5nc(N)c6nc(CCCC)n(Cc7ccc(CN)cc7)c6c5c4)cc3c2n1Cc1ccc(CN)cc1,inactive,4020 nM,
Nc1nc2ccccc2c2c1nc(CCCCCCCCCCc1nc3c(N)nc4ccccc4c3n1Cc1ccccc1)n2Cc1ccccc1,inactive,,
CCCCc1nc2c(NCCCCCCCCCCCCNc3nc4ccccc4c4c3nc(CCCC)n4Cc3ccccc3)nc3ccccc3c2n1Cc1ccccc1,inactive,1420 nM,Activity (PBMC): Dose-dependent effect
CCCCc1nc2c(N)nc3ccccc3c2n1Cc1ccc(CNC(=O)CCCCC(=O)NCc2ccc(Cn3c(CCCC)nc4c(N)nc5ccccc5c43)cc2)cc1,inactive,110 nM,Activity (PBMC): Dose-dependent effect
Nc1nc2ccccc2c2c1nc(CCCCCCc1nc3c(N)nc4ccccc4c3n1Cc1ccccc1)n2Cc1ccccc1,inactive,,
CCCCc1nc2c(N)nc3ccc(NC(=O)CCCCCCCCCCC(=O)Nc4ccc5nc(N)c6nc(CCCC)n(Cc7ccc(CN)cc7)c6c5c4)cc3c2n1Cc1ccc(CN)cc1,inactive,5400 nM,
Nc1nc2ccccc2c2c1nc(CCCCc1nc3c(N)nc4ccccc4c3n1Cc1ccccc1)n2Cc1ccccc1,inactive,,
CCCCc1nc2c(NCCCCCCCCCCNc3nc4ccccc4c4c3nc(CCCC)n4Cc3ccccc3)nc3ccccc3c2n1Cc1ccccc1,inactive,3000 nM,
CCCCc1nc2c(NCCCCCCCCNc3nc4ccccc4c4c3nc(CCCC)n4Cc3ccccc3)nc3ccccc3c2n1Cc1ccccc1,inactive,560 nM,
CCCCc1nc2c(NCCCCNc3nc4ccccc4c4c3nc(CCCC)n4Cc3ccccc3)nc3ccccc3c2n1Cc1ccccc1,inactive,2050 nM,
CCN(CC)CCCC(C)Nc1ccnc2cc(Cl)ccc12 (centres undefined),,,inhibition [4]: Active; inhibition [5]: Active
CCCCc1nc2c(N)nc3ccc([N+](=O)[O-])cc3c2n1Cc1ccc(CN)cc1,inactive,560 nM,
CCCCc1nc2c(N)nc3ccc(NC(=O)CCCCC(=O)Nc4ccc5nc(N)c6nc(CCCC)n(Cc7ccc(CN)cc7)c6c5c4)cc3c2n1Cc1ccc(CN)cc1,inactive,7240 nM,Activity (PBMC): Dose-dependent effect
Nc1nc2ccccc2c2c1nc(CCCc1nc3c(N)nc4ccccc4c3n1Cc1ccccc1)n2Cc1ccccc1,inactive,,IC50 (Toll-like receptor 7 [6]): 50 nM; IC50 (Toll-like receptor 8 [7]): 50 nM; IC50 (Toll-like receptor 8 [8]): 50 nM; IC50 (Toll-like receptor 8 [9]): 50 nM; IC50 (Toll-like receptor 7 [10]): 50 nM; IC50 (Toll-like receptor 7 [11]): 50 nM; IC50 (Toll-like receptor 7 [12]): 50 nM; IC50 (Toll-like receptor 7 [13]): 50 nM; IC50 (Toll-like receptor 7 [14]): 50 nM; IC50 (Toll-like receptor 8 [15]): 50 nM; IC50 (Toll-like receptor 8 [16]): 50 nM; IC50 (Toll-like receptor 8 [17]): 50 nM; inhibition [18]: Active
CCCCc1nc2c(N)nc3ccc(N)cc3c2n1Cc1ccc(CN)cc1,inactive,450 nM,
CCCCc1nc2c(N)nc3ccccc3c2n1Cc1ccc(CNC(=O)CCCCCCC(=O)NCc2ccc(Cn3c(CCCC)nc4c(N)nc5ccccc5c43)cc2)cc1,inactive,240 nM,Activity (PBMC): Dose-dependent effect
